Consider 4 compounds from ChEMBL document CHEMBL4038304, “Chiral Indolylarylsulfone Non-Nucleoside Reverse Transcriptase Inhibitors as New Potent and Broad Spectrum Anti-HIV-1 Agents” (J Med Chem, 2017).

Where only a bound is given, the exact number is not on record here.

The first data set concerns Human immunodeficiency virus 1. Nature of the data set: Ratio of EC50 for HIV-1 harboring reverse transcriptase Y188L mutant infected in human MT4 cells to EC50 for HIV1 NL4-3 infected in human MT4 cells. The class given is functional.
Conditions: not given
The essentials: (§1)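 Fold change calculated as EC50 against the stated resistant mutant HIV-1 strain divided by EC50 against wild-type NL4-3. Both EC50s come from MTT read-out of virus-induced death in MT-4 cells, mean of two to three independent experiments each in triplicate.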
Consider `Cc1cc(C)cc(S(=O)(=O)c2c(C(=O)NCC(=O)NCCn3c(C)cnc3[N+](=O)[O-])[nH]c3ccc(Cl)cc23)c1`, for which the “Ratio EC50” value worked out at 11605.
`Cc1cc(C)cc(S(=O)(=O)c2c(C(=O)NC(C)C(=O)NC(C)c3ccncc3)[nH]c3ccc(Cl)cc23)c1` (racemic): the “Ratio EC50” value came out at 21488.
The same measure, in the same setting: in the case of `Cc1cc(C)cc(S(=O)(=O)c2c(C(=O)NCC(=O)NC(C)c3ccccc3F)[nH]c3ccc(Cl)cc23)c1` (racemic) it was 6118; in that of `Cc1cc(C)cc(S(=O)(=O)c2c(C(=O)NCC(=O)NCCc3cccs3)[nH]c3ccc(Cl)cc23)c1`, >941.

Tested on in another data set: not listed separately
The data set is described as follows: Cytotoxicity against human MT4 cells assessed as cell viability by MTT assay. The class given is cell-based.
Conditions: not given
The essentials: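 Uninfected MT-4 cells scored for viability by MTT. […] Values are means of two to three independent experiments, each run in triplicate.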
Background: Tetrazolium assays rely on reduction of a dye to a coloured formazan, in cell work by metabolically active cells.
Usually CC50 stands for the concentration giving 50% cytotoxicity. Regarding `Cc1cc(C)cc(S(=O)(=O)c2c(C(=O)NCC(=O)NCCn3c(C)cnc3[N+](=O)[O-])[nH]c3ccc(Cl)cc23)c1`, the CC50 came out at 24500 nM.
For the compound `Cc1cc(C)cc(S(=O)(=O)c2c(C(=O)NC(C)C(=O)NC(C)c3ccncc3)[nH]c3ccc(Cl)cc23)c1` (racemic), the CC50 came out at 21900 nM.
For `Cc1cc(C)cc(S(=O)(=O)c2c(C(=O)NCC(=O)NC(C)c3ccccc3F)[nH]c3ccc(Cl)cc23)c1` (racemic), the CC50 is > 23000 nM.
Take `Cc1cc(C)cc(S(=O)(=O)c2c(C(=O)NCC(=O)NCCc3cccs3)[nH]c3ccc(Cl)cc23)c1`: the CC50 stood at 35700 nM.

A further data set relates to Human immunodeficiency virus 1. The data set is described as follows: Antiviral activity against HIV1 harboring reverse transcriptase Y181C mutant infected in human […] cells assessed as protection against virus-induced cytopathic effect measured on day 5 post infection by MTT assay. The format is functional, cell-based. The note with it: Human immunodeficiency virus 1, 120 h. (Cytopathic effects are the visible damage that an infection or toxin causes in cultured cells.)
Broadly, the EC50 is the concentration giving half of the maximal effect. On to `Cc1cc(C)cc(S(=O)(=O)c2c(C(=O)NCC(=O)NCCn3c(C)cnc3[N+](=O)[O-])[nH]c3ccc(Cl)cc23)c1`, for which the EC50 is 17 nM.
Turning to `Cc1cc(C)cc(S(=O)(=O)c2c(C(=O)NC(C)C(=O)NC(C)c3ccncc3)[nH]c3ccc(Cl)cc23)c1` (racemic), the EC50 is 167 nM.
On to `Cc1cc(C)cc(S(=O)(=O)c2c(C(=O)NCC(=O)NC(C)c3ccccc3F)[nH]c3ccc(Cl)cc23)c1` (racemic), for which the EC50 came to 13 nM.
In the case of `Cc1cc(C)cc(S(=O)(=O)c2c(C(=O)NCC(=O)NCCc3cccs3)[nH]c3ccc(Cl)cc23)c1`, the concentration giving a half-maximal response (EC50) stood at 321 nM.

The next data set relates to Human immunodeficiency virus 1. The data set is described as follows: Ratio of EC50 for HIV-1 harboring reverse transcriptase K103N/[…] double mutant infected in human MT4 cells to EC50 for HIV1 NL4-3 infected in human MT4 cells.
Conditions: not given
The class given is functional. An outline of the steps:
as §1
Consider `Cc1cc(C)cc(S(=O)(=O)c2c(C(=O)NCC(=O)NCCn3c(C)cnc3[N+](=O)[O-])[nH]c3ccc(Cl)cc23)c1`, for which the “Ratio EC50” value was 23285.
Turning to `Cc1cc(C)cc(S(=O)(=O)c2c(C(=O)NC(C)C(=O)NC(C)c3ccncc3)[nH]c3ccc(Cl)cc23)c1` (racemic), the “Ratio EC50” value is >60805.
As to `Cc1cc(C)cc(S(=O)(=O)c2c(C(=O)NCC(=O)NC(C)c3ccccc3F)[nH]c3ccc(Cl)cc23)c1` (racemic), the “Ratio EC50” value is reported as >38345.
For the compound `Cc1cc(C)cc(S(=O)(=O)c2c(C(=O)NCC(=O)NCCc3cccs3)[nH]c3ccc(Cl)cc23)c1`, the “Ratio EC50” value is on record as >941.

The next data set concerns Human immunodeficiency virus 1. The data set is described as follows: Antiviral activity against HIV1 NL4-3 infected in human […] cells assessed as protection against virus-induced cytopathic effect measured on day 5 post infection by MTT assay. The format is functional, cell-based. The note with it: Human immunodeficiency virus 1, NL4-3, 120 h. The essentials: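 Values are means of two to three independent experiments, each run in triplicate. The lowest detectable concentration is reported where activity fell below the assay limit.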
For `Cc1cc(C)cc(S(=O)(=O)c2c(C(=O)NCC(=O)NCCn3c(C)cnc3[N+](=O)[O-])[nH]c3ccc(Cl)cc23)c1`, the EC50 worked out at 0.2 nM.
With `Cc1cc(C)cc(S(=O)(=O)c2c(C(=O)NC(C)C(=O)NC(C)c3ccncc3)[nH]c3ccc(Cl)cc23)c1` (racemic), the EC50 was determined as 0.6 nM.
Take `Cc1cc(C)cc(S(=O)(=O)c2c(C(=O)NCC(=O)NC(C)c3ccccc3F)[nH]c3ccc(Cl)cc23)c1` (racemic): the EC50 was 0.6 nM.
In the case of `Cc1cc(C)cc(S(=O)(=O)c2c(C(=O)NCC(=O)NCCc3cccs3)[nH]c3ccc(Cl)cc23)c1`, the half-maximal effective concentration (EC50) came to 3.8 nM.

In the next data set the test system is Human immunodeficiency virus 1. Nature of the data set: Ratio of EC50 for HIV-1 harboring reverse transcriptase K103N mutant infected in human MT4 cells to EC50 for HIV1 NL4-3 infected in human MT4 cells.
Conditions: not given
The format is functional. The essentials:
as §1
`Cc1cc(C)cc(S(=O)(=O)c2c(C(=O)NCC(=O)NCCn3c(C)cnc3[N+](=O)[O-])[nH]c3ccc(Cl)cc23)c1`: the “Ratio EC50” value turned out to be 1395.
Still for that read-out and setting: the result for `Cc1cc(C)cc(S(=O)(=O)c2c(C(=O)NC(C)C(=O)NC(C)c3ccncc3)[nH]c3ccc(Cl)cc23)c1` (racemic) reads 12; that for `Cc1cc(C)cc(S(=O)(=O)c2c(C(=O)NCC(=O)NC(C)c3ccccc3F)[nH]c3ccc(Cl)cc23)c1` (racemic), 552.
In the case of `Cc1cc(C)cc(S(=O)(=O)c2c(C(=O)NCC(=O)NCCc3cccs3)[nH]c3ccc(Cl)cc23)c1`, the “Ratio EC50” value was found to be 352.

For a further data set, the system named is Human immunodeficiency virus 1. The data set is described as follows: Antiviral activity against HIV1 harboring reverse transcriptase K103N mutant infected in human […] cells assessed as protection against virus-induced cytopathic effect measured on day 5 post infection by MTT assay. The class given is functional, cell-based. As to conditions: Human immunodeficiency virus 1, 120 h.
On to `Cc1cc(C)cc(S(=O)(=O)c2c(C(=O)NCC(=O)NCCn3c(C)cnc3[N+](=O)[O-])[nH]c3ccc(Cl)cc23)c1`, for which the EC50 was determined as 279 nM.
As to `Cc1cc(C)cc(S(=O)(=O)c2c(C(=O)NC(C)C(=O)NC(C)c3ccncc3)[nH]c3ccc(Cl)cc23)c1` (racemic), the half-maximal effective concentration (EC50) came to 7.4 nM.
For the compound `Cc1cc(C)cc(S(=O)(=O)c2c(C(=O)NCC(=O)NC(C)c3ccccc3F)[nH]c3ccc(Cl)cc23)c1` (racemic), the EC50 was 387 nM.
As to `Cc1cc(C)cc(S(=O)(=O)c2c(C(=O)NCC(=O)NCCc3cccs3)[nH]c3ccc(Cl)cc23)c1`, the concentration for a half-maximal effect (EC50) came out at 1340 nM.

Tested on in a further data set: not listed separately
Nature of the data set: Selectivity index, ratio of CC50 for human MT4 cells to EC50 for HIV1 NL4-3 infected in human MT4 cells. The format is toxicity, cell-based. The note with it: read-out: Ratio CC50/EC50. The essentials: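 SI computed as CC50/EC50, using the MTT-based CC50 in uninfected MT-4 cells and the MTT-based EC50 against HIV-1 NL4-3-induced cell death in MT-4 cells. Experiments were run in triplicate, two to three times.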
With `Cc1cc(C)cc(S(=O)(=O)c2c(C(=O)NCC(=O)NCCn3c(C)cnc3[N+](=O)[O-])[nH]c3ccc(Cl)cc23)c1`, the selectivity ratio was found to be 144000.
The same measure, in the same setting: the result for `Cc1cc(C)cc(S(=O)(=O)c2c(C(=O)NC(C)C(=O)NC(C)c3ccncc3)[nH]c3ccc(Cl)cc23)c1` (racemic) reads > 36500; that for `Cc1cc(C)cc(S(=O)(=O)c2c(C(=O)NCC(=O)NC(C)c3ccccc3F)[nH]c3ccc(Cl)cc23)c1` (racemic), > 38300; that for `Cc1cc(C)cc(S(=O)(=O)c2c(C(=O)NCC(=O)NCCc3cccs3)[nH]c3ccc(Cl)cc23)c1`, 9480.

Another data set relates to Human immunodeficiency virus 1. The data set is described as follows: Ratio of EC50 for HIV-1 harboring reverse transcriptase Y181C mutant infected in human MT4 cells to EC50 for HIV1 NL4-3 infected in human MT4 cells.
Conditions: not given
The format is functional. An outline of the steps: as §1
As to `Cc1cc(C)cc(S(=O)(=O)c2c(C(=O)NCC(=O)NCCn3c(C)cnc3[N+](=O)[O-])[nH]c3ccc(Cl)cc23)c1`, the “Ratio EC50” value worked out at 85.
Take `Cc1cc(C)cc(S(=O)(=O)c2c(C(=O)NC(C)C(=O)NC(C)c3ccncc3)[nH]c3ccc(Cl)cc23)c1` (racemic): the “Ratio EC50” value was 278.
Take `Cc1cc(C)cc(S(=O)(=O)c2c(C(=O)NCC(=O)NC(C)c3ccccc3F)[nH]c3ccc(Cl)cc23)c1` (racemic): the “Ratio EC50” value was determined as 19.
On the same count and under the same terms, in the case of `Cc1cc(C)cc(S(=O)(=O)c2c(C(=O)NCC(=O)NCCc3cccs3)[nH]c3ccc(Cl)cc23)c1` it was 84.

A further data set has as its system Human immunodeficiency virus 1. Nature of the data set: Antiviral activity against HIV1 harboring reverse transcriptase K103N /[…] double mutant infected in human […] cells assessed as protection against virus-induced cytopathic effect measured on day 5 post infection by MTT assay. The class given is functional, cell-based. The note with it: Human immunodeficiency virus 1, 120 h.
`Cc1cc(C)cc(S(=O)(=O)c2c(C(=O)NCC(=O)NCCn3c(C)cnc3[N+](=O)[O-])[nH]c3ccc(Cl)cc23)c1`: the EC50 worked out at 4680 nM.
Regarding `Cc1cc(C)cc(S(=O)(=O)c2c(C(=O)NC(C)C(=O)NC(C)c3ccncc3)[nH]c3ccc(Cl)cc23)c1` (racemic), the concentration for a half-maximal effect (EC50) was > 36500 nM.
On to `Cc1cc(C)cc(S(=O)(=O)c2c(C(=O)NCC(=O)NC(C)c3ccccc3F)[nH]c3ccc(Cl)cc23)c1` (racemic), for which the EC50 was > 23000 nM.
In the case of `Cc1cc(C)cc(S(=O)(=O)c2c(C(=O)NCC(=O)NCCc3cccs3)[nH]c3ccc(Cl)cc23)c1`, the EC50 was > 3580 nM.

In a further data set the test system is Human immunodeficiency virus 1. The data set is described as follows: Antiviral activity against HIV1 harboring reverse transcriptase Y188L mutant infected in human […] cells assessed as protection against virus-induced cytopathic effect measured on day 5 post infection by MTT assay. The class given is functional, cell-based. As to conditions: Human immunodeficiency virus 1, 120 h.
For the compound `Cc1cc(C)cc(S(=O)(=O)c2c(C(=O)NCC(=O)NCCn3c(C)cnc3[N+](=O)[O-])[nH]c3ccc(Cl)cc23)c1`, the concentration for a half-maximal effect (EC50) was determined as 2320 nM.
Turning to `Cc1cc(C)cc(S(=O)(=O)c2c(C(=O)NC(C)C(=O)NC(C)c3ccncc3)[nH]c3ccc(Cl)cc23)c1` (racemic), the EC50 is 12900 nM.
As for `Cc1cc(C)cc(S(=O)(=O)c2c(C(=O)NCC(=O)NC(C)c3ccccc3F)[nH]c3ccc(Cl)cc23)c1` (racemic), the EC50 was 3670 nM.
On the same count and under the same terms, the result for `Cc1cc(C)cc(S(=O)(=O)c2c(C(=O)NCC(=O)NCCc3cccs3)[nH]c3ccc(Cl)cc23)c1` reads > 3580 nM.
